A short description of data set [1]: Oleyl alcohol-water partition coefficient, Rm of the compound measured at 0% methanol by reverse-phase thin layer chromatography. The format is physicochemical. An outline of the steps:
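Reversed-phase TLC on Kieselguhr G impregnated with oleyl alcohol. Mobile phases were methanol–water with ammonia and KCl, pH* 10.5, ionic strength 0.1 M, methanol 30–55% (w/w). Each compound had 10–12 Rm determinations at each methanol concentration.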

The nature of data set [2]: Octanol-water partition coefficient, log P of the compound. The format is physicochemical.
Data set [3] has as its target T1, Albumin (Bos taurus, UniProt P02769). As to the kind of experiment: Binding affinity to bovine serum albumin by circular dichroic probe technique. Type of data set: ADME. Conditions: cattle, isolated protein.
The nature of data set [4]: Dissociation constant, pKa of the compound by UV-visible spectrophotometer analysis. Type of data set: physicochemical.
Data set [5] addresses T1, Albumin. Put plainly: Binding affinity to bovine serum albumin assessed as intrinsic binding constant. The format is ADME. Particulars: cattle, isolated protein.
In data set [6] the target is T1, Albumin. As to the kind of experiment: Binding affinity to bovine serum albumin. Type of data set: ADME. Particulars: cattle, isolated protein.
Data set [7] has as its target T1, Albumin. Put plainly: Binding affinity to bovine serum albumin high affinity site by circular dichroic probe technique. The format is ADME. Conditions: cattle, isolated protein. The procedure, abridged:
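Displacement of sulfaethidole from its primary BSA site, followed by circular dichroism. Solutions were in 0.054 M sodium phosphate, pH 7.44 (25 °C), isotonic with NaCl. Reagent concentrations were 1.45 × 10−5 and 2.11 × 10−5 M. Spectra were scanned from 420 to 265 nm in 10-mm cells, with ellipticity read at 280–286 nm, corrected for drug effect on BSA. Apparent K came from the Klotz equation (n = 1) and was extrapolated to zero drug concentration.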

One may read the logP as a log measure of how a compound divides between an organic and an aqueous phase. Broadly, the pKa is the pH at which an ionisable group is half protonated. Higher therefore signals a group that holds its proton tightly.

T1 sequence (P02769 whole entry): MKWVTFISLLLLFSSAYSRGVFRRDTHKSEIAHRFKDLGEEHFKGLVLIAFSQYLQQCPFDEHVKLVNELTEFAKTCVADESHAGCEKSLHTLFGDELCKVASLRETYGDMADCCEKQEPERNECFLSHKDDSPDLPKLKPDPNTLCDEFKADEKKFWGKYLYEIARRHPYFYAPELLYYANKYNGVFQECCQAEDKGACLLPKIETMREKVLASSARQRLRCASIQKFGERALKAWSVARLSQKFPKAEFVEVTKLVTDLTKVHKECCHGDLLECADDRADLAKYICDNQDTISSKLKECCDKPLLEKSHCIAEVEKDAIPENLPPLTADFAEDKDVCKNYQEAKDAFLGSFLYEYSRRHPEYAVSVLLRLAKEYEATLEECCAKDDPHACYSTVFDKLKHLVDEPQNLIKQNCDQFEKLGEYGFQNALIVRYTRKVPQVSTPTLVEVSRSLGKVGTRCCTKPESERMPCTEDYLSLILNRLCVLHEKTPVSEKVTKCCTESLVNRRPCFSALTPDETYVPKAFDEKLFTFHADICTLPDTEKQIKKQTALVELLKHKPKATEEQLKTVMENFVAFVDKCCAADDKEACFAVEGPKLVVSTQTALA

In data set [1], `OCCN1CCN(CCCN2c3ccccc3Sc3ccc(C(F)(F)F)cc32)CC1` [FLUPHENAZINE] registered a Rm of 3.03. In data set [2], this compound returned a logP of 4.47.

Turning to `CCCC(=O)c1ccc2c(c1)N(CCCN1CCN(C)CC1)c1ccccc1S2` [BUTAPERAZINE], the Rm in data set [1] stood at 3.37. Also, the logKa on Albumin [3] amounted to 4.78. Moreover, the pKa in data set [4] was found to be 8.1.

As to `CC(CN1CCN(CCOCCO)CC1)CN1c2ccccc2Sc2ccccc21` (stereo not given) [DIXYRAZINE], in data set [1], the Rm turned out to be 2.49. For the same compound, on Albumin [3], the logKa is recorded as 4.21. In addition, the pKa in data set [4] was 8.

`CN(C)CCCN1c2ccccc2Sc2ccccc21` [PROMAZINE]: the results for the “log K” value on Albumin [5] and on Albumin [6] were 3.45 and 3.95, respectively. Further, the Rm in data set [1] stood at 3.43. In data set [2], the logP came to 4.68. At Albumin [3], this compound displayed a logKa of 4.54. This compound returned a pKa in data set [4] of 9.42.

`COc1ccc2c(c1)N(CCCN(C)C)c1ccccc1S2` [METHOXYPROMAZINE] had a Rm in data set [1] of 3.19. The logP in data set [2] was 4.63. This compound registered a logKa on Albumin [3] of 4.66. In data set [4], this compound had a pKa of 9.41. The “log K” value on Albumin [6] is 4.11.

For `CCc1nnc(NS(=O)(=O)c2ccc(N)cc2)s1` [SULFAETHIDOLE], the Activity at Albumin [7] worked out at 2.1 ×10⁵ L/mol.

Turning to `CSc1ccc2c(c1)N(CCC1CCCCN1C)c1ccccc1S2` (stereo not given) [THIORIDAZINE], in data set [1], the Rm is listed as 4.51. For the same compound, at Albumin [3], the logKa came out at 5.15.

With `CN1CCN(CCCN2c3ccccc3Sc3ccccc32)CC1` [PERAZINE], the “log K” value stood at 3.33 on Albumin [5] and 4.32 on Albumin [6]. In data set [1], this compound registered a Rm of 2.67. This compound also displayed a logP in data set [2] of 3.8. This compound yielded a logKa at Albumin [3] of 4.36. This compound registered a pKa in data set [4] of 8.1.

Regarding `CN(C)CCCN1c2ccccc2Sc2ccc(C(F)(F)F)cc21` [TRIFLUPROMAZINE], the “log K” value at Albumin [5] is 3.99; on Albumin [6], 4.58. The same compound came in with a Rm in data set [1] of 4.24. This compound also registered a logKa on Albumin [3] of 5.17.

Consider `CN(C)CCCN1c2ccccc2Sc2ccc(C#N)cc21`, for which, in data set [1], the Rm came out at 2.94. This compound registered a logKa at Albumin [3] of 4.46. The compound further displayed a pKa in data set [4] of 9.29.

In turn, `N#Cc1ccc2c(c1)N(CCCN1CCC(O)CC1)c1ccccc1S2` [PERICIAZINE] yielded a Rm in data set [1] of 2.17. In addition, the logKa on Albumin [3] is recorded as 4.12. Moreover, the pKa in data set [4] amounted to 8.5.

Consider `CN1CCN(CCCN2c3ccccc3Sc3ccc(Cl)cc32)CC1` [PROCHLORPERAZINE], for which, on Albumin [5], the “log K” value is 3.7. In data set [1], this compound came in with a Rm of 3.38. This compound displayed a logKa at Albumin [3] of 4.59.

`OCCN1CCN(CCCN2c3ccccc3Sc3ccc(Cl)cc32)CC1` [PERPHENAZINE] displayed a Rm in data set [1] of 2.74. Moreover, the logP in data set [2] stood at 3.92. At Albumin [3], this compound returned a logKa of 4.2. In data set [4], this compound registered a pKa of 7.9.

In data set [1], `CN1CCCCC1CCN1c2ccccc2Sc2ccc([S+](C)[O-])cc21` (stereo not given) [MESORIDAZINE] returned a Rm of 2.32.

In data set [1], `CN(C)CCCN1c2ccccc2Sc2ccc(Cl)cc21` [CHLORPROMAZINE] registered a Rm of 4.12. The same compound had a logKa on Albumin [3] of 4.98.

Consider `CN1CCN(CCCN2c3ccccc3Sc3ccc(C(F)(F)F)cc32)CC1` [TRIFLUOPERAZINE], for which the Rm in data set [1] worked out at 3.55. At Albumin [3], this compound came in with a logKa of 4.67.

For the origin of these results see ChEMBL document CHEMBL3272041, “Quantitative correlations between albumin binding constants and chromatographic Rm values of phenothiazine derivatives” (J Med Chem, 1977).
